What was measured:
[1] = target: T1, Cytoplasmic tyrosine-protein kinase BMX (Homo sapiens) (UniProt P51813)
T1 sequence (whole entry): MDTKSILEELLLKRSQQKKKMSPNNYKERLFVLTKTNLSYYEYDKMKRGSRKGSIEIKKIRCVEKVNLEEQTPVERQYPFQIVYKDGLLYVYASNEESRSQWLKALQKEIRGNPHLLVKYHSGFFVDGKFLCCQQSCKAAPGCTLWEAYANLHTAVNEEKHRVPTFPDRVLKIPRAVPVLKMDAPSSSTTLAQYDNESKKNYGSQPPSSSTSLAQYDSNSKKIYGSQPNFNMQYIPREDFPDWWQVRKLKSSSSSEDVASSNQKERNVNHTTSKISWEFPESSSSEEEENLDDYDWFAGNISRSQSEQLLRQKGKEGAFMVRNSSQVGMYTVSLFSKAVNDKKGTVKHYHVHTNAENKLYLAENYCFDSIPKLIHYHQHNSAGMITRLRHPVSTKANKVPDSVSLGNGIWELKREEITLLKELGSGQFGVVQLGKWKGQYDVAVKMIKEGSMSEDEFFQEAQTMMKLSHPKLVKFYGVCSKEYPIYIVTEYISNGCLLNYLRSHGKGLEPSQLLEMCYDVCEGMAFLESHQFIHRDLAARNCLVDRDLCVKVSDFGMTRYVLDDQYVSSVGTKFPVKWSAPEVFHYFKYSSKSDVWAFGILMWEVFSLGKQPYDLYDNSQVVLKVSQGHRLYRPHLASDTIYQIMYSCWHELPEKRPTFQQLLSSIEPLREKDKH

[2] = Growth inhibition of mouse BAF3 cells after 72 hrs by CellTiter-Glo or CCK-8 assay; assay type: cell-based
Method in brief: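 Isogenic murine BaF3 cells transformed with TEL-fused kinases, whose proliferation depends on the fused kinase, were used. Parental BaF3 cells served as the general selectivity counter-screen. The anti-proliferative read-out was reported as GI50.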

Which GI50 [1] does the source give for `C=CC(=O)Nc1cc(Nc2ncc3c(n2)N(C)C(=O)N(c2cc(NC(=O)c4ccc5c(c4)OCO5)ccc2C)C3)ccc1C` here?
Its GI50 is 0.23 µM.

And the GI50 at 72 h [2]?
The GI50 at 72 h was greater than 10 µM.

With `C=CC(=O)Nc1cc(Nc2ncc(C(=O)Nc3cc(NC(=O)c4ccccc4OC)ccc3C)c(NC)n2)ccc1C` as the compound, how does the GI50 [1] read?
The GI50 was 0.67 µM.

And the GI50 at 72 h [2]?
Its GI50 at 72 h is greater than 10 µM.

What does the source list for `C=CC(=O)Nc1cc(Nc2ncc(C(=O)Nc3cc(NC(=O)c4ccc5c(c4)OCCO5)ccc3C)c(NC)n2)ccc1C`?
GI50 [1]: 0.155 µM; GI50 at 72 h [2]: > 10 µM

With `C=CC(=O)Nc1cc(Nc2ncc3c(n2)N(C)C(=O)N(c2cc(NC(=O)c4cc(C)ccc4F)ccc2C)C3)ccc1C` as the compound, how does the GI50 [1] read?
Its GI50 is 0.031 µM.

What about the GI50 at 72 h [2] of the same compound?
The GI50 at 72 h was greater than 10 µM.

With `C=CC(=O)Nc1cc(Nc2ncc3c(n2)N(C)C(=O)N(c2cc(NC(=O)c4cc(OC)ccc4OC)ccc2C)C3)ccc1C` as the compound, how does the GI50 [1] read?
The GI50 was 3 µM.

What about the GI50 at 72 h [2] of the same compound?
Its GI50 at 72 h is greater than 10 µM.

With `C=CC(=O)Nc1cc(Nc2ncc3c(n2)N(C)C(=O)N(c2cc(NC(=O)c4ccc(OC)cc4OC)ccc2C)C3)ccc1C` as the compound, how does the GI50 [1] read?
Its GI50 is 2.74 µM.

What about the GI50 at 72 h [2] of the same compound?
The GI50 at 72 h was greater than 10 µM.

Which GI50 [1] does the source give for `C=CC(=O)Nc1cc(Nc2ncc(C(=O)Nc3cc(C(=O)Nc4cccc(C(F)(F)F)c4)ccc3C)c(NC)n2)ccc1C` here?
The GI50 was 0.008 µM.

And the GI50 at 72 h [2]?
Its GI50 at 72 h is 4.9 µM.

For `C=CC(=O)Nc1cc(Nc2ncc3c(n2)N(C)C(=O)N(c2cc(NC(=O)[C@H]4CC[C@H](C)CC4)ccc2C)C3)ccc1C`, which GI50 [1] is on record?
The GI50 was 2.28 µM.

What about the GI50 at 72 h [2] of the same compound?
The GI50 at 72 h was 8.81 µM.

What does the source list for `C=CC(=O)Nc1cc(Nc2ncc3c(n2)N(C)C(=O)N(c2cc(NC(=O)[C@H]4CC[C@H](CCC)CC4)ccc2C)C3)ccc1C`?
GI50 [1]: 0.64 µM; GI50 at 72 h [2]: 7.4 µM

With `C=CC(=O)Nc1cc(Nc2ncc3c(n2)N(C)C(=O)N(c2cc(NC(=O)c4cc(C(F)(F)F)cc(C(F)(F)F)c4)ccc2C)C3)ccc1C` as the compound, how does the GI50 [1] read?
The GI50 was 0.78 µM.

And the GI50 at 72 h [2]?
Its GI50 at 72 h is greater than 10 µM.

With `C=CC(=O)Nc1cc(Nc2ncc3c(n2)N(C)C(=O)N(c2cc(NC(=O)c4cccc(C(F)(F)F)c4)ccc2C)C3)ccc1C` as the compound, how does the GI50 at 72 h [2] read?
The GI50 at 72 h was 0.74 µM.

Which GI50 at 72 h [2] does the source give for `Cc1ccc(Nc2ncc3c(n2)N(C)C(=O)N(c2cc(NC(=O)c4cccc(C(F)(F)F)c4)ccc2C)C3)cn1` here?
The GI50 at 72 h was 0.12 µM.

With `C=CC(=O)Nc1cc(Nc2ncc3c(n2)N(C)C(=O)N(c2cc(NC(=O)c4ccc5c(c4)OCCO5)ccc2C)C3)ccc1C` as the compound, how does the GI50 [1] read?
Its GI50 is greater than 10 µM.

What about the GI50 at 72 h [2] of the same compound?
The GI50 at 72 h was greater than 10 µM.

With `C=CC(=O)Nc1cc(Nc2ncc3c(n2)N(C)C(=O)N(c2cc(NC(=O)c4ccc5c(c4)CCCC5)ccc2C)C3)ccc1C` as the compound, how does the GI50 at 72 h [2] read?
The GI50 at 72 h was greater than 10 µM.

With `C=CC(=O)Nc1cc(Nc2ncc3c(n2)N(C)C(=O)N(c2cc(NC(=O)c4cc(OC)c(OC)c(OC)c4)ccc2C)C3)ccc1C` as the compound, how does the GI50 [1] read?
Its GI50 is 5.93 µM.

And the GI50 at 72 h [2]?
The GI50 at 72 h was greater than 10 µM.

Which GI50 at 72 h [2] does the source give for `C=CC(=O)Nc1cc(Nc2ncc3c(n2)N(C)C(=O)N(c2cc(NC(=O)[C@@H](N)Cc4ccccc4)ccc2C)C3)ccc1C` here?
Its GI50 at 72 h is greater than 10 µM.

What does the source list for `C=CC(=O)Nc1cc(Nc2ncc(C(=O)Nc3cc(NC(=O)c4cc(C)ccc4F)ccc3C)c(NC)n2)ccc1C`?
GI50 [1]: 0.044 µM; GI50 at 72 h [2]: > 10 µM

Which results are given for `C=CC(=O)Nc1cc(Nc2ncc(C(=O)Nc3cc(NC(=O)c4cc(OC)cc(OC)c4)ccc3C)c(NC)n2)ccc1C`?
GI50 [1]: 0.119 µM; GI50 at 72 h [2]: > 10 µM

For `C=CC(=O)Nc1cc(Nc2ncc(C(=O)Nc3cc(C(=O)Nc4cc(OC)c(OC)c(OC)c4)ccc3C)c(NC)n2)ccc1C`, which GI50 [1] is on record?
Its GI50 is 0.098 µM.

And the GI50 at 72 h [2]?
The GI50 at 72 h was greater than 10 µM.

For `C=CC(=O)Nc1cc(Nc2ncc3c(n2)N(C)C(=O)N(c2cc(NC(=O)[C@H]4CC[C@H](C(C)C)CC4)ccc2C)C3)ccc1C`, which GI50 [1] is on record?
The GI50 was 5.28 µM.

And the GI50 at 72 h [2]?
The GI50 at 72 h was greater than 10 µM.

With `C=CC(=O)Nc1cc(Nc2ncc3c(n2)N(C)C(=O)N(c2cc(NC(=O)c4ccc(OC)c(OC)c4)ccc2C)C3)ccc1C` as the compound, how does the GI50 [1] read?
The GI50 was 0.24 µM.

And the GI50 at 72 h [2]?
Its GI50 at 72 h is 8.13 µM.

With `C=CC(=O)Nc1cc(Nc2ncc3c(n2)N(C)C(=O)N(c2cc(NC(=O)c4c(C)cccc4F)ccc2C)C3)ccc1C` as the compound, how does the GI50 [1] read?
Its GI50 is 2.78 µM.

What about the GI50 at 72 h [2] of the same compound?
Its GI50 at 72 h is greater than 10 µM.

Which GI50 [1] does the source give for `C=CC(=O)Nc1cc(Nc2ncc3c(n2)N(C)C(=O)N(c2cc(NC(=O)[C@H]4CC[C@H](CCCC)CC4)ccc2C)C3)ccc1C` here?
Its GI50 is 2.49 µM.

What about the GI50 at 72 h [2] of the same compound?
Its GI50 at 72 h is 5.08 µM.

What does the source list for `C=CC(=O)Nc1cc(Nc2ncc3c(n2)N(C)C(=O)N(c2cc(NC(=O)[C@@H](N)Cc4cc5ccccc5[nH]4)ccc2C)C3)ccc1C`?
GI50 [1]: > 10 µM; GI50 at 72 h [2]: > 10 µM

What does the source list for `C=CC(=O)Nc1cc(Nc2ncc3c(n2)N(C)C(=O)N(c2cc(NC(=O)c4ccc(N(C)C)cc4)ccc2C)C3)ccc1C`?
GI50 [1]: 1.03 µM; GI50 at 72 h [2]: > 10 µM

Which GI50 [1] does the source give for `C=CC(=O)Nc1cc(Nc2ncc3c(n2)N(C)C(=O)N(c2cc(NC(=O)c4ccc(OC)cc4)ccc2C)C3)ccc1C` here?
Its GI50 is 1.07 µM.

What about the GI50 at 72 h [2] of the same compound?
Its GI50 at 72 h is greater than 10 µM.

Which GI50 [1] does the source give for `C=CC(=O)Nc1cc(Nc2ncc(C(=O)Nc3cc(NC(=O)c4ccc(OC)cc4)ccc3C)c(NC)n2)ccc1C` here?
The GI50 was 1.1 µM.

What about the GI50 at 72 h [2] of the same compound?
Its GI50 at 72 h is greater than 10 µM.

For `C=CC(=O)Nc1cc(Nc2ncc3c(n2)N(C)C(=O)N(c2cc(NC(=O)[C@@H](N)CCC(=O)OC(C)(C)C)ccc2C)C3)ccc1C`, which GI50 [1] is on record?
Its GI50 is 8.35 µM.

And the GI50 at 72 h [2]?
The GI50 at 72 h was greater than 10 µM.

With `C=CC(=O)Nc1cc(Nc2ncc3c(n2)N(C)C(=O)N(c2cc(NC(=O)c4cc(OC)cc(OC)c4)ccc2C)C3)ccc1C` as the compound, how does the GI50 [1] read?
The GI50 was 0.69 µM.

And the GI50 at 72 h [2]?
Its GI50 at 72 h is greater than 10 µM.

Which GI50 [1] does the source give for `C=CC(=O)Nc1cc(Nc2ncc3c(n2)N(C)C(=O)N(c2cc(NC(=O)[C@H]4CC[C@H](C(F)(F)F)CC4)ccc2C)C3)ccc1C` here?
Its GI50 is 5.9 µM.

What about the GI50 at 72 h [2] of the same compound?
Its GI50 at 72 h is greater than 10 µM.

For `C=CC(=O)Nc1cc(Nc2ncc3c(n2)N(C)C(=O)N(c2cc(NC(=O)c4ccccc4OC)ccc2C)C3)ccc1C`, which GI50 [1] is on record?
The GI50 was 3.01 µM.

And the GI50 at 72 h [2]?
Its GI50 at 72 h is greater than 10 µM.

Which GI50 [1] does the source give for `C=CC(=O)Nc1cc(Nc2ncc(C(=O)Nc3cc(NC(=O)c4ccc(OC)c(OC)c4)ccc3C)c(NC)n2)ccc1C` here?
The GI50 was 1 µM.

What about the GI50 at 72 h [2] of the same compound?
The GI50 at 72 h was greater than 10 µM.

For `C=CC(=O)Nc1cc(Nc2ncc(C(=O)Nc3cc(NC(=O)c4cccc(OC)c4)ccc3C)c(NC)n2)ccc1C`, which GI50 [1] is on record?
Its GI50 is 6 µM.

And the GI50 at 72 h [2]?
Its GI50 at 72 h is greater than 10 µM.

Which GI50 [1] does the source give for `C=CC(=O)Nc1cc(Nc2ncc(C(=O)Nc3cc(NC(=O)c4ccc5c(c4)OCO5)ccc3C)c(NC)n2)ccc1C` here?
The GI50 was 1.08 µM.

And the GI50 at 72 h [2]?
Its GI50 at 72 h is greater than 10 µM.

With `C=CC(=O)Nc1cc(Nc2ncc3c(n2)N(C)C(=O)N(c2cc(NC(=O)c4ccc(C)c(C(F)(F)F)c4)ccc2C)C3)ccc1C` as the compound, how does the GI50 [1] read?
The GI50 was 1.24 µM.

What about the GI50 at 72 h [2] of the same compound?
Its GI50 at 72 h is greater than 10 µM.

For `C=CC(=O)Nc1cc(Nc2ncc3c(n2)N(C)C(=O)N(c2cc(NC(=O)[C@@H](N)CC(C)C)ccc2C)C3)ccc1C`, which GI50 [1] is on record?
Its GI50 is 0.13 µM.

What about the GI50 at 72 h [2] of the same compound?
Its GI50 at 72 h is greater than 10 µM.
